According to ChEMBL document CHEMBL1134466 (J Med Chem, 2001):

Legend:
Mus musculus [1] = assay: Antitumor activity against B16 murine melanoma at a dose of 100 mg/kg (ip) measured as percent weight change on day 8; assay type: functional
In short: (§1)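 Female B6D2F1 mice given 0.2 mL fresh B16 tumor brei ip (day 0), from sc-grown B16 in the same strain. Randomized 10/group and dosed ip on days 1-5 in 0.2 mL 1:2:7 Cremophor:ethanol:saline, freshly made. Mice monitored daily and weighed twice weekly; weight change taken on day 8. T/C = 100% × MST treated/control. 60-day survivors counted as long-term and excluded from MST.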

Mus musculus [2] = assay: (§2) Toxicity to bone marrow granulocyte/macrophage progenitors per femur at a dose of 150 mg/kg (ip); assay type: functional
In short: (§3)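 Male B6D2F1 mice (5/group) given drug or vehicle ip, single dose or daily ×5. Femoral marrow harvested 24 h after the last dose and plated at 2 × 10^4 viable nucleated cells/mL in methylcellulose (0.8%) medium with 20% FBS and 10% pokeweed mitogen-stimulated spleen-conditioned medium. Cultured 7 days at 37 °C, 5% CO2; colonies >50 cells counted. Mean colonies given as % of control per femur, mean ± SEM.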

Mus musculus [3] = assay: Antitumor activity against B16 murine melanoma at a dose of 100 mg/kg (ip) measured as increased life span (% T/C); assay type: functional; in short: as §1
Mus musculus [4] = assay: Antitumor activity in MX-1 Xenograft Model at a dose of 50 mg/kg (ip) measured as number of mice with partial tumor regression; assay type: functional
In short: (§4)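 Nude mice implanted sc by trocar in right foreflank with 1-2 mm3 MX-1 fragments. At ca. 5 × 5 mm (~10 days), pair-matched into groups of 10. Dosed ip days 1-5 in 0.2 mL 1:2:7 Cremophor:ethanol:saline. Weights and caliper measurements taken twice weekly; weight change on day 8. GI = 100% × (1 − tumor weight treated/control). Partial shrinkage = final tumor weight below day-1 weight; complete = tumor gone.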

Mus musculus [5] = assay: Antitumor activity against B16 murine melanoma at a dose of 100 mg/kg (ip) measured as 60-day survivors (% LTS); assay type: functional; in short: as §1
Mus musculus [6] = assay: (§5) Toxicity to bone marrow granulocyte/macrophage progenitors per femur at a dose of 200 mg/kg (ip); assay type: functional; in short: as §3
Mus musculus [7] = assay: Antitumor activity in MX-1 Xenograft Model at a dose of 50 mg/kg (ip) measured as percent weight change on day 8; assay type: functional; in short: as §4
Mus musculus [8] = assay: Antitumor activity in MX-1 Xenograft Model at a dose of 50 mg/kg (ip) measured as percent growth inhibition; assay type: functional; settings: read-out: GI; in short: as §4
Mus musculus [9] = assay: Antitumor activity in MX-1 Xenograft Model at a dose of 50 mg/kg (ip) measured as number of mice with complete tumor regression; assay type: functional; in short: as §4
Mus musculus [10] = assay: Toxicity to bone marrow granulocyte/macrophage progenitors per femur at a dose of 100 mg/kg (ip); assay type: functional; in short: as §3
Mus musculus [11] = assay: Antitumor activity against B16 murine melanoma at a dose of 7.5 mg/kg (ip) measured as percent weight change on day 8; assay type: functional; in short: as §1
Mus musculus [12] = assay: Antitumor activity against B16 murine melanoma at a dose of 7.5 mg/kg (ip) measured as 60-day survivors (% LTS); assay type: functional; in short: as §1
Mus musculus [13] = assay: Antitumor activity in MX-1 Xenograft Model at a dose of 25 mg/kg (ip) measured as number of mice with complete tumor regression; assay type: functional; in short: as §4
Mus musculus [14] = assay: Antitumor activity in MX-1 Xenograft Model at a dose of 25 mg/kg (ip) measured as percent growth inhibition; assay type: functional; settings: read-out: GI; in short: as §4
Mus musculus [15] = assay: Antitumor activity against B16 murine melanoma at a dose of 7.5 mg/kg (ip) measured as increased life span (% T/C); assay type: functional; in short: as §1
Mus musculus [16] = assay: Antitumor activity against B16 murine melanoma at a dose of 50 mg/kg (ip) measured as percent weight change on day 8; assay type: functional; in short: as §1
Mus musculus [17] = assay: as §2; assay type: organism-based; set-up: dose 150 mg/kg; settings: in vivo; in short: as §3
Mus musculus [18] = assay: Antitumor activity in MX-1 Xenograft Model at a dose of 25 mg/kg (ip) measured as number of mice with partial tumor regression; assay type: functional; in short: as §4
Mus musculus [19] = assay: Antitumor activity against B16 murine melanoma at a dose of 50 mg/kg (ip) measured as 60-day survivors (% LTS); assay type: functional; in short: as §1
Mus musculus [20] = assay: Antitumor activity against B16 murine melanoma at a dose of 50 mg/kg (ip) measured as increased life span (% T/C); assay type: functional; in short: as §1
Mus musculus [21] = assay: as §5; assay type: organism-based; set-up: dose 200 mg/kg; settings: in vivo; in short: as §3
Mus musculus [22] = assay: Toxicity to bone marrow granulocyte/macrophage progenitors per femur at a dose of 50 mg/kg (ip); assay type: functional; in short: as §3
Mus musculus [23] = assay: Antitumor activity against B16 murine melanoma at a dose of 5 mg/kg (ip) measured as 60-day survivors (% LTS); assay type: functional; in short: as §1
Mus musculus [24] = assay: Antitumor activity against B16 murine melanoma at a dose of 5 mg/kg (ip) measured as increased life span (% T/C); assay type: functional; in short: as §1

O=[N+]([O-])c1ccc(COP(=O)(N(CCCl)CCCl)N(CCCl)CCCl)o1
Weight change (Mus musculus [1]): 6% | Control (Mus musculus [2]): 104% | T/C (Mus musculus [3]): 172% | No. partial (Mus musculus [4]): 7 | LTS (Mus musculus [5]): 10% | Control (Mus musculus [6]): 26% | Weight change (Mus musculus [7]): 2% | inhibition in vivo at 50 mg/kg (Mus musculus [8]): 99% | No. total (Mus musculus [9]): 0 | Control (Mus musculus [10]): 100%

O=[N+]([O-])c1ccc(COP(=O)(N(CCCl)CCCl)N(CCCl)CCCl)s1
Weight change (Mus musculus [11]): 10% | LTS (Mus musculus [12]): 20% | No. total (Mus musculus [13]): 0 | inhibition in vivo at 25 mg/kg (Mus musculus [14]): > 99% | T/C (Mus musculus [15]): 248% | Weight change (Mus musculus [16]): 8% | Weight change (Mus musculus [7]): 1% | Control (Mus musculus [17]): 106% | No. partial (Mus musculus [18]): 10 | LTS (Mus musculus [19]): 0% | T/C (Mus musculus [20]): 166% | Control (Mus musculus [21]): 81%

O=[N+]([O-])c1ccc(COP(=O)(N(CCBr)CCBr)N(CCBr)CCBr)o1
Control (Mus musculus [22]): 102% | Control (Mus musculus [2]): 23% | Weight change (Mus musculus [16]): 11% | No. partial (Mus musculus [4]): 6 | Weight change (Mus musculus [7]): 11% | LTS (Mus musculus [19]): 0% | T/C (Mus musculus [20]): 202% | inhibition in vivo at 50 mg/kg (Mus musculus [8]): > 99% | No. total (Mus musculus [9]): 4 | Control (Mus musculus [10]): 32%

O=[N+]([O-])c1ccc(COP(=O)(N(CCBr)CCBr)N(CCBr)CCBr)s1
Control (Mus musculus [22]): 93% | Weight change (Mus musculus [16]): 10% | LTS (Mus musculus [23]): 0% | T/C (Mus musculus [24]): 185% | Control (Mus musculus [10]): 64%
